Data on 19 compounds can be found in ChEMBL document CHEMBL3108680, “Diversity-oriented synthesis of α-aminophosphonates: a new class of potential anticancer agents” (Eur J Med Chem, 2013).

Type in all cases: functional, cell-based
Assay [1] relates to Jurkat. The experiment in a line: Cytotoxicity against human Jurkat cells at 500 uM after 48 hrs by MTT assay. For orientation: Formazan colour is commonly taken as a measure of viable cells.
Assay [2] relates to MG-63. Put plainly: Cytotoxicity against human MG63 cells at 500 uM after 48 hrs by MTT assay.
Assay [3] relates to COLO 320DM. Put plainly: (§1) Cytotoxicity against human COLO320DM cells after 48 hrs by MTT assay. In a few lines:
(§2)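 Jurkat and Colo 320DM grown in RPMI 1640 with 10% FBS and 1% ampicillin; A549 in 90% DMEM with 10% FBS. Cells seeded at line-dependent densities, held 24 h compound-free, then exposed 48 h to six 2-fold dilutions (top […]). MTT (10 mg/ml PBS solution) added for 4 h at 37 °C; DMSO-solubilized formazan read at 570 nm. Three runs in triplicate.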

A short description of assay [4]: as §1. The settings on record: COLO 320DM. In a few lines:
as §2

Assay [5] has as its system NCI-H23. Put plainly: Cytotoxicity against human NCI-H23 cells at 500 uM after 48 hrs by MTT assay.
Assay [6] deals with A549. The experiment in a line: Cytotoxicity against human A549 cells at 500 uM after 48 hrs by MTT assay.
The subject of assay [7] is COLO 320DM. Put plainly: Cytotoxicity against human COLO320DM cells at 500 uM after 48 hrs by MTT assay.
For assay [8], the system named is Jurkat. The experiment in a line: Cytotoxicity against human Jurkat cells after 48 hrs by MTT assay. Summed up: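 Cells seeded at line-dependent densities, held 24 h compound-free, then exposed 48 h to six 2-fold dilutions (top […]). MTT (10 mg/ml PBS solution) added for 4 h at 37 °C; DMSO-solubilized formazan read at 570 nm. Three runs in triplicate.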

Assay [9] concerns NCI-H23. The experiment in a line: Cytotoxicity against human NCI-H23 cells after 48 hrs by MTT assay. The following applies: for IC50: NCI-H23, 48 h. Summed up:
(§3)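 Cells seeded at densities suited to their growth and incubated 24 h compound-free. They were then treated 48 h with six 2-fold serial dilutions, top […]. Viability was measured by MTT (added from a 10 mg/ml PBS solution; 4 h, 37 °C), followed by centrifugation, DMSO dissolution and A570. Run thrice in triplicate; mean ± SD, n = 3.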

Assay [10] relates to MG-63. Put plainly: (§4) Cytotoxicity against human MG63 cells after 48 hrs by MTT assay. In a few lines: as §3
Assay [11] in a line: as §4. The following applies: MG-63, 48 h. In a few lines:
as §3

In assay [12] the test system is A549. Put plainly: Cytotoxicity against human A549 cells after 48 hrs by MTT assay. The settings on record: for IC50: A549, 48 h. In a few lines:
as §2

For assay [13], the system named is COLO 320DM. Put plainly: Cytotoxicity against human COLO320DM cells at 200 uM after 48 hrs by MTT assay.
For assay [14], the system named is Jurkat. Put plainly: Cytotoxicity against human Jurkat cells at 200 uM after 48 hrs by MTT assay.
Assay [15] has as its system A549. Put plainly: Cytotoxicity against human A549 cells at 200 uM after 48 hrs by MTT assay.
Assay [16] concerns Jurkat. Put plainly: Cytotoxicity against human Jurkat cells at 100 uM after 48 hrs by MTT assay.
For assay [17], the system named is NCI-H23. Put plainly: Cytotoxicity against human NCI-H23 cells at 250 uM after 48 hrs by MTT assay.
Assay [18] deals with MG-63. The experiment in a line: Cytotoxicity against human MG63 cells at 250 uM after 48 hrs by MTT assay.

The source made the active and inactive calls. The calls are words filed in the database; no cut-off is given here.

As a reminder, the IC50 is the concentration that gives 50% inhibition. Low readings indicate greater potency, high ones weaker potency.

For the compound `CCOP(=O)(OCC)C(Nc1ccccc1)c1ccc(F)cc1` (stereo unspecified), the inhibition entry with Jurkat [1], in the assay on MG-63 [2], in the assay on NCI-H23 [5] and in the assay with A549 [6] was “inactive” throughout. In addition, the inhibition entry in the assay on COLO 320DM [3] was “Dose-dependent effect”. The same compound gave an IC50 in assay [4] of 160 µM.

On to `O=P(Oc1ccccc1)(Oc1ccccc1)C(Nc1cccc(F)c1)c1ccc2c(c1)OCO2` (stereo unspecified), for which the inhibition entry with COLO 320DM [7], in the assay with MG-63 [2] and in the assay with A549 [6] was “inactive” each time. For the same compound, the values for the IC50 in the assay with Jurkat [8] and in the assay on NCI-H23 [9] were 490 µM and 48.2 µM, respectively. For the same compound, the inhibition result in the assay on Jurkat [8] and with NCI-H23 [9] was “Dose-dependent effect” throughout.

Regarding `CCCCOP(=O)(OCCCC)C(Nc1cccc(F)c1)c1ccc2c(c1)OCO2` (stereo unspecified), the inhibition result with MG-63 [10], with A549 [12], in the assay on COLO 320DM [3], with Jurkat [8] and with NCI-H23 [9] was “Dose-dependent effect” in each case. Further, the concentration for half-maximal inhibition (IC50) in assay [11] was 122 µM; with A549 [12], 364 µM; in assay [4], 80.3 µM; with Jurkat [8] it was above 500 µM; in the assay on NCI-H23 [9], 95.8 µM.

On to `CCOP(=O)(OCC)C(Nc1ccccc1)c1ccc(OC)cc1` (stereo unspecified), for which the inhibition result in the assay on COLO 320DM [13], in the assay on Jurkat [14] and with A549 [15] was “inactive” in each case. Moreover, the inhibition result in the assay with MG-63 [10] and with NCI-H23 [9] was “Dose-dependent effect” throughout. Moreover, the half-maximal inhibitory concentration (IC50) in assay [11] came out at 106 µM; with NCI-H23 [9], 53.8 µM.

With `CCCCOP(=O)(OCCCC)C(Nc1ccccc1C)c1ccc2c(c1)OCO2` (stereo unspecified), the inhibition result with COLO 320DM [7], in the assay with MG-63 [2], in the assay on NCI-H23 [5] and with A549 [6] was “inactive” in each case. The compound also yielded a half-inhibitory concentration (IC50) with Jurkat [8] above 500 µM. For the same compound, the inhibition entry with Jurkat [8] is “Dose-dependent effect”.

For the compound `CCOP(=O)(OCC)C(Nc1ccccc1)c1ccc(OC)c(OC)c1` (stereo unspecified), the inhibition entry in the assay with MG-63 [10], in the assay on A549 [12], with COLO 320DM [3] and in the assay with NCI-H23 [9] was “Dose-dependent effect” in each case. Besides, the half-maximal inhibitory concentration (IC50) in assay [11] turned out to be 34 µM; with A549 [12], 74.1 µM; in assay [4] it was 36.4 µM; in the assay on NCI-H23 [9], 39.5 µM. For the same compound, the inhibition entry in the assay on Jurkat [16] is “inactive”.

Take `O=c1[nH]cc(F)c(=O)[nH]1` [FLUOROURACIL]: in the assay with COLO 320DM [3], the inhibition entry is “Dose-dependent effect”. Besides, the IC50 in [4] was determined as 2 µM.

As to `CCOP(=O)(OCC)C(Nc1ccccc1)c1ccc([N+](=O)[O-])cc1` (stereo unspecified), the inhibition result with MG-63 [10], in the assay with A549 [12], in the assay with COLO 320DM [3] and in the assay with NCI-H23 [9] was “Dose-dependent effect” in each case. In addition, the IC50 in assay [11] came out at 31.9 µM; in the assay on A549 [12] it was 57.5 µM; in assay [4], 42.1 µM; with NCI-H23 [9], 37.4 µM. Further, the inhibition result in the assay on Jurkat [16] was “inactive”.

Turning to `CC/C(=C(\c1ccccc1)c1ccc(OCCN(C)C)cc1)c1ccccc1`, the inhibition entry with Jurkat [8] was “Dose-dependent effect”.

For the compound `CO[C@@]12[C@H](COC(N)=O)C3=C(C(=O)C(C)=C(N)C3=O)N1C[C@@H]1N[C@@H]12` [MITOMYCIN], in the assay with NCI-H23 [9], the inhibition result is “Dose-dependent effect” and half-maximal inhibition (IC50) required 2 µM.

Take `COc1cccc2c1C(=O)c1c(O)c3c(c(O)c1C2=O)C[C@@](O)(C(=O)CO)C[C@@H]3O[C@H]1C[C@H](N)[C@H](O)[C@H](C)O1` [DOXORUBICIN]: the inhibition result in the assay with MG-63 [10] and in the assay on A549 [12] was “Dose-dependent effect” in each case. The IC50 in assay [11] worked out at 3.17 µM; in the assay with A549 [12] it was 4 µM.

For the compound `CCCCOP(=O)(OCCCC)C(Nc1ccc2c(c1)OCO2)c1ccc2c(c1)OCO2` (stereo unspecified), the inhibition entry with NCI-H23 [17] and in the assay on MG-63 [18] was “inactive” in each case. In addition, the inhibition entry in the assay with A549 [12], in the assay on COLO 320DM [3] and in the assay on Jurkat [8] was “Dose-dependent effect” each time. Moreover, the half-maximal inhibitory concentration (IC50) amounted to 192 µM in the assay with A549 [12], 66.5 µM in [4] and 80 µM in the assay on Jurkat [8].

On to `CCOP(=O)(OCC)C(Nc1c(C)cccc1C)c1ccc2c(c1)OCO2` (stereo unspecified), for which the inhibition entry in the assay on MG-63 [10], in the assay with A549 [12], in the assay with COLO 320DM [3], in the assay on Jurkat [8] and in the assay on NCI-H23 [9] was “Dose-dependent effect” throughout. The 50% inhibitory concentration (IC50) was 114 µM in assay [11]; above 500 µM in the assay on A549 [12]; 105 µM in assay [4]; above 500 µM with Jurkat [8]; 248 µM with NCI-H23 [9].

On to `CCCCOP(=O)(OCCCC)C(Nc1cccc(Cl)c1)c1ccc2c(c1)OCO2` (stereo unspecified), for which the inhibition entry in the assay with MG-63 [10], in the assay with A549 [12], in the assay with COLO 320DM [3], with Jurkat [8] and with NCI-H23 [9] was “Dose-dependent effect” in each case. Besides, the IC50 is 108 µM in assay [11]; 263 µM in the assay with A549 [12]; 93 µM in [4]; above 500 µM with Jurkat [8]; 77.2 µM in the assay with NCI-H23 [9].

With `CCCCOP(=O)(OCCCC)C(N[C@@H](C)c1ccccc1)c1ccc2c(c1)OCO2` (stereo partly specified), the inhibition result in the assay on COLO 320DM [7], in the assay on Jurkat [1], in the assay on MG-63 [2], with NCI-H23 [5] and in the assay with A549 [6] was “inactive” in each case.

For the compound `CCOP(=O)(OCC)C(Nc1ccccc1O)c1ccc2c(c1)OCO2` (stereo unspecified), the inhibition entry in the assay with MG-63 [10], with A549 [12], in the assay on COLO 320DM [3], in the assay with Jurkat [8] and in the assay on NCI-H23 [9] was “Dose-dependent effect” each time. Also, the IC50 in assay [11] was 115 µM; in the assay on A549 [12] it was 278 µM; in [4], 79.4 µM; in the assay on Jurkat [8] it was above 500 µM; in the assay with NCI-H23 [9], 190 µM.

For `CCCCOP(=O)(OCCCC)C(N[C@H](C)c1ccccc1)c1ccc2c(c1)OCO2` (stereo partly specified), the inhibition result with MG-63 [10], in the assay on A549 [12], in the assay on COLO 320DM [3], with Jurkat [8] and in the assay on NCI-H23 [9] was “Dose-dependent effect” each time. In addition, the half-maximal inhibitory concentration (IC50) in assay [11] was 13.6 µM; with A549 [12] it was 43.4 µM; in assay [4], 15.8 µM; in the assay on Jurkat [8] it was 4 µM; in the assay with NCI-H23 [9], 28.6 µM.

With `CCOP(=O)(OCC)C(Nc1ccccc1)c1ccc2c(c1)OCO2` (stereo unspecified), the inhibition entry with MG-63 [10], with A549 [12], in the assay with COLO 320DM [3], in the assay on Jurkat [8] and with NCI-H23 [9] was “Dose-dependent effect” each time. The IC50 in assay [11] was 68.8 µM; in the assay on A549 [12] it was 134 µM; in assay [4] it was 92 µM; with Jurkat [8], above 500 µM; in the assay on NCI-H23 [9], 65.8 µM.

For the compound `CCOP(=O)(OCC)C(Nc1ccccc1)c1ccc(OC)c(O)c1` (stereo unspecified), the inhibition result in the assay on MG-63 [10], with A549 [12], in the assay on COLO 320DM [3], in the assay on Jurkat [8] and in the assay with NCI-H23 [9] was “Dose-dependent effect” in each case. The IC50 in assay [11] worked out at 37.5 µM; with A549 [12], 62.4 µM; in assay [4] it was 47.9 µM; with Jurkat [8], 57 µM; with NCI-H23 [9], 39.7 µM.
